Measured values collected from several papers.
Lines come from different studies, so protocols differ.

SMILES	target or system	assay	system	conditions	measurement	result
CCCC[C@@H]1NC(=O)[C@H](Cc2ccc(O)cc2)NC(=O)[C@@H]2CCCN2C(=O)[C@H](CC(=O)O)NC(=O)[C@H](C)NC(=O)[C@H](Cc2ccccc2)NC(=O)[C@@H]2CSCCC(=O)N3CN(CN(C3)C(=O)CCSC[C@H](NC(C)=O)C(=O)N[C@@H](CC(C)(C)C)C(=O)N3CCC[C@H]3C(=O)N[C@@H](CCC(=O)O)C(=O)N[C@H](CCCCNC(=O)CCc3cn(CCOCCOCCOCCN(CCOCCOCCOCCC(=O)N[C@H]4CSCCC(=O)N5CN6CN(C5)C(=O)CCSC[C@H](NC(=O)[C@@H](CC(=O)O)NC(=O)[C@H](Cc5cccc7ccccc57)NC(=O)[C@@H]5CCCN5C4=O)C(=O)N[C@@H](CCSC)C(=O)N[C@@H](CCCCNC(=N)N)C(=O)N[C@@H](CC(=O)O)C(=O)N[C@@H](Cc4c[nH]c5ccccc45)C(=O)N[C@@H](CO)C(=O)N[C@@H]([C@@H](C)O)C(=O)N4CCC[C@H]4C(=O)N4C[C@H](O)C[C@H]4C(=O)N[C@@H](Cc4c[nH]c5ccccc45)C(=O)N[C@H](C(N)=O)CSCCC6=O)CCOCCOCCOCCn4cc(CCC(=O)NCCCC[C@H]5NC(=O)[C@H](CCC(=O)O)NC(=O)[C@@H]6CCCN6C(=O)[C@H](CC(C)(C)C)NC(=O)[C@@H](NC(C)=O)CSCCC(=O)N6CN7CN(C6)C(=O)CCSC[C@H](NC(=O)[C@H](Cc6ccc(O)cc6)NC(=O)[C@@H]6CCCN6C5=O)C(=O)N[C@@H](Cc5ccccc5)C(=O)N[C@@H](C)C(=O)N[C@@H](CC(=O)O)C(=O)N5CCC[C@H]5C(=O)N[C@@H](Cc5ccc(O)cc5)C(=O)N[C@@H](CCCC)C(=O)N[C@H](C(N)=O)CSCCC7=O)nn4)nn3)C(=O)N3CCC[C@H]3C(=O)N[C@@H](Cc3ccc(O)cc3)C(=O)N2)C(=O)CCSC[C@@H](C(N)=O)NC1=O	–	–	rat, plasma	intravenous, 2 mg/kg	clearance	0.78 L/h/kg
Cc1nc(Nc2ccc(NC(=O)c3ccco3)cc2)cc(-n2cccn2)n1	HeLa	cell growth or viability, MTS	–	–	CC50	> 100 µM
CN[C@H](CC(C)C)C(=O)N[C@H]1C(=O)N[C@@H](CC(N)=O)C(=O)N[C@H]2C(=O)N[C@H]3C(=O)N[C@H](C(=O)N[C@H](C(=O)O)c4cc(O)cc(O)c4-c4cc3ccc4O)[C@H](O)c3ccc(c(Cl)c3)Oc3cc2cc(c3O[C@@H]2O[C@H](CO)[C@@H](O)[C@H](O)[C@H]2O[C@H]2C[C@](C)(N)[C@H](O)[C@H](C)O2)Oc2ccc(cc2Cl)[C@H]1O	–	haemolysis	human	200 µM, 1 h, pH 7.2	haemolysis	≤ 1%
CC(C)(C)NC(=O)N[C@H](C(=O)N1C[C@H]2[C@@H]([C@H]1C(=O)NC(CC1CCC1)C(=O)C(N)=O)C2(C)C)C(C)(C)C (some centres unmarked)	HCT-8	cell growth or viability, neutral red	–	48 h	CC50	> 100 µM
CC[C@H](C)[C@H](N)C(=O)N[C@@H](CC(N)=O)C(=O)N[C@@H](CC(C)C)C(=O)N[C@@H](CCCCN)C(=O)N[C@@H](C)C(=O)N[C@@H](CC(C)C)C(=O)N[C@@H](C)C(=O)N[C@@H](C)C(=O)N[C@@H](CC(C)C)C(=O)N[C@@H](C)C(=O)N[C@@H](CCCCN)C(=O)N[C@@H](CCCCN)C(=O)N[C@H](C(=O)N[C@@H](CC(C)C)C(N)=O)[C@@H](C)CC	–	haemolysis	human	100 µM	haemolysis	≤ 15%
CCCCCCCCCCOc1cc2c(O)c(C(=O)OCC)cnc2cc1OCC	HeLa	cell growth or viability	–	72 h	IC50	> 100 µM
[2H]C([2H])([2H])n1cc2cc(Nc3nc(=O)n(Cc4ncn(C)n4)c(=O)n3Cc3cc(F)c(F)cc3F)c(Cl)cc2n1	–	–	male Sprague-Dawley rat, plasma	intravenous, 5 mg/kg	clearance	0.0617 L/h/kg
Nc1ncnc2c1ncn2C[C@H](O)CO	HeLa	cell growth or viability, MTS	–	–	CC50	> 250 µM
CCCC[C@@H]1NC(=O)[C@H](Cc2ccc(O)cc2)NC(=O)[C@@H]2CCCN2C(=O)[C@H](CC(=O)O)NC(=O)[C@H](C)NC(=O)[C@H](Cc2ccccc2)NC(=O)[C@@H]2CSCCC(=O)N3CN(CN(C3)C(=O)CCSC[C@@H](C(=O)N[C@@H](CNC(=O)CCOCCOCCOCCOCCOCCn3cc(CCC(=O)N[C@H]4CSCCC(=O)N5CN6CN(C5)C(=O)CCSC[C@H](NC(=O)[C@@H](CC(=O)O)NC(=O)[C@H](Cc5cccc7ccccc57)NC(=O)[C@@H]5CCCN5C4=O)C(=O)N[C@@H](CCSC)C(=O)N[C@@H](CCCCNC(=N)N)C(=O)N[C@@H](CC(=O)O)C(=O)N[C@@H](Cc4c[nH]c5ccccc45)C(=O)N[C@@H](CO)C(=O)N[C@@H]([C@@H](C)O)C(=O)N4CCC[C@H]4C(=O)N4C[C@H](O)C[C@H]4C(=O)N[C@@H](Cc4c[nH]c5ccccc45)C(=O)N[C@H](C(N)=O)CSCCC6=O)nn3)C(N)=O)NC1=O)C(=O)CCSC[C@H](NC(C)=O)C(=O)N[C@@H](CC(C)(C)C)C(=O)N1CCC[C@H]1C(=O)N[C@@H](CCC(=O)O)C(=O)N[C@H](C)C(=O)N1CCC[C@H]1C(=O)N[C@@H](Cc1ccc(O)cc1)C(=O)N2	–	–	rat, plasma	intravenous, 2 mg/kg	clearance	0.96 L/h/kg
NC(=O)c1ncn([C@@H]2O[C@H](CO)[C@@H](O)[C@H]2O)n1	HeLa	cell growth or viability, MTS	–	–	CC50	> 250 µM
COc1cc(Br)c(C=NNc2nc(-c3ccc(F)cc3)cs2)cc1OC	–	haemolysis	human	10 µM, 30 min, pH 7.4	haemolysis	3.06%
